Assay results: ChEMBL document CHEMBL1821697, “Design and synthesis of brain penetrant selective JNK inhibitors with improved pharmacokinetic properties for the prevention of neurodegeneration” (Bioorg Med Chem Lett, 2011)
Blank lines part the entries; values can stand above or below the compound they belong to.

Assays:
[1] = Oxidative metabolic stability in human liver microsomes assessed as compound remaining at 1 uM after 30 mins; type: ADME, Microsome; details: read-out: Stability
In short: (§1)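 Test compound was incubated with mouse, rat or human liver microsomes for 30 min. The read-out is percent of parent compound remaining.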

[2] = Half life in rat at 1 mg/kg, iv; type: ADME, organism-based; design: dose 1 mg/kg, route intravenous; details: in vivo
In short: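 Rats were given a single intravenous dose of 1 mg/kg. Half-life is reported in min, together with clearance (mL/h/kg).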

Rattus norvegicus [3] = experiment: AUC in rat at 2 mg/kg, po; type: ADME, organism-based, Plasma; design: dose 2 mg/kg, route oral; details: in vivo
In short: (§2)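 Rats received an oral dose of 2 mg/kg. Plasma AUC is reported in nmol h/mL. Oral bioavailability (F%) was calculated against a 1 mg/kg intravenous dose.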

Rattus norvegicus [4] = experiment: Oral bioavailability in rat at 2 mg/kg; type: ADME, organism-based; details: in vivo; in short: as §2
[5] = target: T1, Mitogen-activated protein kinase 1 (Homo sapiens, UniProt P28482); experiment: Inhibition of recombinant ERK2 using Ser383 of Elk-1 as substrate preincubated for 15 mins measured after 60 mins by TR-FRET assay
[6] = target: Mitogen-activated protein kinase 9 (Homo sapiens, UniProt P45984); experiment: Inhibition of recombinant JNK2 using ser73 of c-jun as substrate preincubated for 15 mins measured after 60 mins by TR-FRET assay
In short: (§3)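 Recombinant JNK enzyme assay run at 10 µM ATP. IC50 values are means of at least three experiments.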

MDR1 = experiment: Efflux ratio of permeability across MDCK2 expressing MDR1 at 5 uM after 120 mins by LC/MS/MS method; type: ADME, Canis lupus familiaris, MDCK-II; details: dog, MDCK-MDR1
[7] = Oxidative metabolic stability in mouse liver microsomes assessed as compound remaining at 1 uM after 30 mins; type: ADME, Microsome; details: read-out: Stability; in short: as §1
[8] = Ratio of drug level in brain to plasma in mouse at 1 mg/kg, iv; type: ADME, organism-based; design: dose 1 mg/kg, route intravenous; details: read-out: BPR
In short: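 Single intravenous dose of 1 mg/kg in mice. Brain exposure was reported as brain AUC (ng h/mL), together with the brain-to-plasma ratio.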

[9] = target: Mitogen-activated protein kinase 8 (Homo sapiens, UniProt P45983); experiment: Inhibition of recombinant JNK1 using ser73 of c-jun as substrate preincubated for 15 mins measured after 60 mins by TR-FRET assay; in short: as §3
[10] = Apparent permeability from apical to basolateral side of MDCK2 cells at 5 uM after 120 mins by LC/MS/MS method; type: ADME, cell-based, Canis lupus familiaris, MDCK-II; details: dog, MDCK
[11] = AUC in mouse brain at 1 mg/kg, iv; type: ADME, organism-based; design: dose 1 mg/kg, route intravenous
In short: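 Mice were dosed intravenously at 1 mg/kg. Brain exposure was expressed as AUC (ng h/mL) alongside the brain/plasma ratio.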

[12] = target: T2, Mitogen-activated protein kinase 10 (Homo sapiens, UniProt P53779); experiment: Inhibition of recombinant JNK3 using ser73 of c-jun as substrate preincubated for 15 mins measured after 60 mins by TR-FRET assay; in short: as §3
[13] = Oxidative metabolic stability in rat liver microsomes assessed as compound remaining at 1 uM after 30 mins; type: ADME, Microsome; details: read-out: Stability; in short: as §1
[14] = target: Mitogen-activated protein kinase 14 (Homo sapiens, UniProt Q16539); experiment: Inhibition of recombinant p38alpha Thr69/71 of ATF-2 as substrate preincubated for 15 mins measured after 60 mins by TR-FRET assay
[15] = Solubility of the compound in Hank's buffered salt solution at 20 mM at pH 7.4 after 1 hr; type: physicochemical
[16] = target: Insulin receptor (Homo sapiens) (UniProt P06213); experiment: Inhibition of INSR at 10 uM
[17] = target: Serine/threonine-protein kinase PLK1 (Homo sapiens) (UniProt P53350); experiment: Inhibition of PLK1 at 10 uM
[18] = target: Glycogen synthase kinase-3 beta (Homo sapiens) (UniProt P49841); experiment: Inhibition of GSK3-beta at 10 uM
[19] = target: Macrophage colony-stimulating factor 1 receptor (Homo sapiens) (UniProt P07333); experiment: Inhibition of CSF1R at 10 uM
[20] = target: Serine/threonine-protein kinase PLK2 (Homo sapiens) (UniProt Q9NYY3); experiment: Inhibition of PLK2 at 10 uM
[21] = target: Serine/threonine-protein kinase PAK 4 (Homo sapiens) (UniProt O96013); experiment: Inhibition of PAK4 at 10 uM
Cortical neurone = experiment: Neuroprotective activity in human cerebral cortical neurons assessed as reversal of amyloid beta-induced neuronal damage after 2 to 3 days; type: functional
In short: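 Human cortical neurons were exposed to amyloid-β in a neurotoxicity assay. Neuroprotection by the inhibitor was expressed as an EC50.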

[22] = target: Protein-tyrosine kinase 2-beta (Homo sapiens) (UniProt Q14289); experiment: Inhibition of PTK2B at 10 uM
[23] = target: T1, Mitogen-activated protein kinase 1; experiment: Inhibition of ERK2 at 10 uM
[24] = target: Dual specificity protein kinase CLK1 (Homo sapiens) (UniProt P49759); experiment: Inhibition of CLK1 at 10 uM
[25] = target: Tyrosine-protein kinase Lck (Homo sapiens) (UniProt P06239); experiment: Inhibition of LCK at 10 uM
[26] = target: RAC-alpha serine/threonine-protein kinase (Homo sapiens) (UniProt P31749); experiment: Inhibition of AKT1 at 10 uM
[27] = target: Cyclin-dependent kinase 5/CDK5 activator 1 (Homo sapiens) (UniProt Q00535+Q15078); experiment: Inhibition of CDK5/P25 at 10 uM; type: protein-complex assay
[28] = target: PI3-kinase p110-alpha/p85-alpha (Homo sapiens) (UniProt P27986+P42336); experiment: Inhibition of PIK3CA/PIK3R1 at 10 uM; type: protein-complex assay
[29] = target: Platelet-derived growth factor receptor alpha (Homo sapiens) (UniProt P16234); experiment: Inhibition of PDGFRA at 10 uM
[30] = target: Proto-oncogene tyrosine-protein kinase receptor Ret (Homo sapiens) (UniProt P07949); experiment: Inhibition of RET at 10 uM
[31] = target: Tyrosine-protein kinase JAK1 (Homo sapiens) (UniProt P23458); experiment: Inhibition of JAK1 at 10 uM
[32] = target: Protein kinase C beta type (Homo sapiens) (UniProt P05771); experiment: Inhibition of PRKCB1 at 10 uM
[33] = target: Cyclin-dependent kinase 2/cyclin A (Homo sapiens) (UniProt P24941+P20248+P78396); experiment: Inhibition of CDK2/Cyclin A at 10 uM; type: protein-complex assay
[34] = target: Rho-associated protein kinase 2 (Homo sapiens) (UniProt O75116); experiment: Inhibition of ROCK2 at 10 uM
[35] = target: Serine/threonine-protein kinase 3 (Homo sapiens) (UniProt Q13188); experiment: Inhibition of STK3 at 10 uM
[36] = target: Cyclin-dependent kinase 1/cyclin B1 (Homo sapiens) (UniProt P06493+P14635); experiment: Inhibition of CDK1/Cyclin B1 at 10 uM; type: protein-complex assay
[37] = target: Serine/threonine-protein kinase Chk1 (Homo sapiens) (UniProt O14757); experiment: Inhibition of CHEK1 at 10 uM
[38] = target: Receptor-interacting serine/threonine-protein kinase 2 (Homo sapiens) (UniProt O43353); experiment: Inhibition of RIPK2 at 10 uM
[39] = target: Tyrosine-protein kinase SYK (Homo sapiens) (UniProt P43405); experiment: Inhibition of SYK at 10 uM
[40] = target: Dual specificity tyrosine-phosphorylation-regulated kinase 1B (Homo sapiens) (UniProt Q9Y463); experiment: Inhibition of DYRK1B at 10 uM
[41] = target: Serine/threonine-protein kinase MARK2 (Homo sapiens) (UniProt Q7KZI7); experiment: Inhibition of MARK2 at 10 uM
[42] = target: Receptor-type tyrosine-protein kinase FLT3 (Homo sapiens) (UniProt P36888); experiment: Inhibition of FLT3 at 10 uM
[43] = target: Aurora kinase A (Homo sapiens) (UniProt O14965); experiment: Inhibition of AURKA at 10 uM
[44] = target: T2, Mitogen-activated protein kinase 10; experiment: Inhibition of JNK3 at 10 uM using 100 uM of ATP
[45] = target: cAMP-dependent protein kinase catalytic subunit alpha (Homo sapiens) (UniProt P17612); experiment: Inhibition of PRKACA at 10 uM
[46] = system: RAF proto-oncogene serine/threonine-protein kinase (Homo sapiens), P04049 [Y340D,Y341D]; experiment: Inhibition of c-Raf Y340D Y341D mutant at 10 uM using 100 uM of ATP
[47] = target: Tyrosine-protein kinase ABL1 (Homo sapiens) (UniProt P00519); experiment: Inhibition of Abl1 at 10 uM
[48] = target: Serine/threonine-protein kinase PLK3 (Homo sapiens) (UniProt Q9H4B4); experiment: Inhibition of PLK3 at 10 uM
[49] = target: Leucine-rich repeat serine/threonine-protein kinase 2 (Homo sapiens) (UniProt Q5S007); experiment: Inhibition of LRRK2 at 10 uM
[50] = target: Calcium/calmodulin-dependent protein kinase type II subunit alpha (Homo sapiens) (UniProt Q9UQM7); experiment: Inhibition of CAMK2A at 10 uM
[51] = target: Receptor tyrosine-protein kinase erbB-4 (Homo sapiens) (UniProt Q15303); experiment: Inhibition of ERBB4 at 10 uM

Mitogen-activated protein kinase 9, sequence (P45984 whole entry): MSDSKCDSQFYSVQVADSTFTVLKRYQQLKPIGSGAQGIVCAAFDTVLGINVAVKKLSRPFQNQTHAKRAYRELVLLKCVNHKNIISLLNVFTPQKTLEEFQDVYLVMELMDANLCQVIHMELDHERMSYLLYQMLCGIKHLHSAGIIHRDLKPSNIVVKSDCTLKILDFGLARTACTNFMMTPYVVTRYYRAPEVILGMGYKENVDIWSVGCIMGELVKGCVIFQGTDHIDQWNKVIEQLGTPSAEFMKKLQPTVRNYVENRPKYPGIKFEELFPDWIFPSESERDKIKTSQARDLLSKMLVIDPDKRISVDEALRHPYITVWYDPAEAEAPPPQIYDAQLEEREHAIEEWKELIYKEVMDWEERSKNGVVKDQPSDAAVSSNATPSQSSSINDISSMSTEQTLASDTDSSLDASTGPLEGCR
Mitogen-activated protein kinase 8, sequence (P45983 whole entry): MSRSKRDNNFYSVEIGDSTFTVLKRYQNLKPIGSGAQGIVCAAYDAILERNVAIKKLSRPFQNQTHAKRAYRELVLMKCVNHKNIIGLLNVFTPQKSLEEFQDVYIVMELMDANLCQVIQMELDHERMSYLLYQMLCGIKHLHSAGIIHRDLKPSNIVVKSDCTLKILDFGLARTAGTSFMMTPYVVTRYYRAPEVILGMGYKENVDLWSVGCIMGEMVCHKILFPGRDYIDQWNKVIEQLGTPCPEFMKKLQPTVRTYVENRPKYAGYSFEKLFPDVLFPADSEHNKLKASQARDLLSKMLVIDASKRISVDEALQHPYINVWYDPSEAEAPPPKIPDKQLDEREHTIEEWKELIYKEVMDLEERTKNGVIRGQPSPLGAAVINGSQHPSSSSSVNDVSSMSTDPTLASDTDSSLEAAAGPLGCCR
T1 sequence (P28482 whole entry): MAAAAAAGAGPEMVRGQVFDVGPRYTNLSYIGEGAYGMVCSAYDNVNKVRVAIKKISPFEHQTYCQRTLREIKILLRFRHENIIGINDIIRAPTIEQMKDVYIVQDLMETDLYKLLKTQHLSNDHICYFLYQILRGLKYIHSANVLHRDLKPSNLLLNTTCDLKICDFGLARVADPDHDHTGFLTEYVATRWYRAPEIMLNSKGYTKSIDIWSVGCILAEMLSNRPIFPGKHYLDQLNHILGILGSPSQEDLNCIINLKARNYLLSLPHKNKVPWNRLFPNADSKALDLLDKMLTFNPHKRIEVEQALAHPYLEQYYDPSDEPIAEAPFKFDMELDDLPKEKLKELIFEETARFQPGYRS
T2 sequence (P53779 whole entry): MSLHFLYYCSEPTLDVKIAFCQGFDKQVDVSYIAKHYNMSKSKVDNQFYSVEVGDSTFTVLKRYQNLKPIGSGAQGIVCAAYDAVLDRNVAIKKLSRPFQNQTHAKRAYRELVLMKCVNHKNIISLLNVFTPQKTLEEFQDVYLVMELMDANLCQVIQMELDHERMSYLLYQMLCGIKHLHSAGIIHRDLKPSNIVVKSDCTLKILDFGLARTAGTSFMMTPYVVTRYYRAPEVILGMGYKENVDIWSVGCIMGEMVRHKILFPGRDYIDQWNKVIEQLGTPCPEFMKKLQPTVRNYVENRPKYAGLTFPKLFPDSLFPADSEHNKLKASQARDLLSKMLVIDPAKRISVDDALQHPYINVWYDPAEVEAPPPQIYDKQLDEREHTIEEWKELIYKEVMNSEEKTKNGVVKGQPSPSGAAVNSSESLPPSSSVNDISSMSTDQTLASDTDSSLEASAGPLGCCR
Mitogen-activated protein kinase 14, sequence (Q16539 whole entry): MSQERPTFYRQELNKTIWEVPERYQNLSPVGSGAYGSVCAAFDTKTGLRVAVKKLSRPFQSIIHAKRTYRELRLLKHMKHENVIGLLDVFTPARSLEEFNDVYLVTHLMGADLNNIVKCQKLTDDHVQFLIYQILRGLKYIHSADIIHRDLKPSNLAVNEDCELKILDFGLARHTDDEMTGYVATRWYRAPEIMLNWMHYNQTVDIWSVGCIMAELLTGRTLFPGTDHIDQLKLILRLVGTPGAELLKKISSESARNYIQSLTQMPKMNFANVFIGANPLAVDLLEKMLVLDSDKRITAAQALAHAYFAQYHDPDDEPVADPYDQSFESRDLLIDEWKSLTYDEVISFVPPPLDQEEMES
Serine/threonine-protein kinase PAK 4 (Homo sapiens), sequence (O96013 whole entry, looked up): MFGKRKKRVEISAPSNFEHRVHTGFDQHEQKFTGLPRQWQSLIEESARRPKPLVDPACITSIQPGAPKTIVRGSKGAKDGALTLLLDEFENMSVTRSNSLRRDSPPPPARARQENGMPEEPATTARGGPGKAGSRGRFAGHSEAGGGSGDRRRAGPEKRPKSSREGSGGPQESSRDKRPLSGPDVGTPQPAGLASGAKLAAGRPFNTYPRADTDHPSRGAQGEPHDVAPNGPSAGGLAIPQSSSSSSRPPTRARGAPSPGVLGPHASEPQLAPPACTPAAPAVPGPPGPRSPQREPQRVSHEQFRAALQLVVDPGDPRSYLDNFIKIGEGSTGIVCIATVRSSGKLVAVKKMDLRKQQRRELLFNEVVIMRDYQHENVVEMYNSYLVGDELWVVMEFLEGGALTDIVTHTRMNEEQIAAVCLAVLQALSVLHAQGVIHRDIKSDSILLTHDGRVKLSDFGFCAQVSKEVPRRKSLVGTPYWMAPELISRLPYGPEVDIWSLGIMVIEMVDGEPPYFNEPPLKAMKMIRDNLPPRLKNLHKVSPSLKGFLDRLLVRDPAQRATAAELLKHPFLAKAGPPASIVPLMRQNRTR
Aurora kinase A (Homo sapiens), sequence (O14965 whole entry): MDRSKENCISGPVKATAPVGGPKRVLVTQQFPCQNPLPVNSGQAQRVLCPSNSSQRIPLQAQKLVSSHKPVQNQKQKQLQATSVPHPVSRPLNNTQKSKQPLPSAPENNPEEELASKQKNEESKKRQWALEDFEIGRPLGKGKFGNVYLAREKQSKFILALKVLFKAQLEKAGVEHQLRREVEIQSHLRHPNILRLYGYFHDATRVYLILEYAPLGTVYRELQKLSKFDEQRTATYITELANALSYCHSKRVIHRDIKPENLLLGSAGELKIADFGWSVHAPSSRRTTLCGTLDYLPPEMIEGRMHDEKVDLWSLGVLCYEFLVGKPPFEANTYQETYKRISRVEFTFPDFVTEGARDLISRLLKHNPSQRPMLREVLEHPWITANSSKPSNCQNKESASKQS
Serine/threonine-protein kinase PLK2 (Homo sapiens), sequence (Q9NYY3 whole entry, looked up): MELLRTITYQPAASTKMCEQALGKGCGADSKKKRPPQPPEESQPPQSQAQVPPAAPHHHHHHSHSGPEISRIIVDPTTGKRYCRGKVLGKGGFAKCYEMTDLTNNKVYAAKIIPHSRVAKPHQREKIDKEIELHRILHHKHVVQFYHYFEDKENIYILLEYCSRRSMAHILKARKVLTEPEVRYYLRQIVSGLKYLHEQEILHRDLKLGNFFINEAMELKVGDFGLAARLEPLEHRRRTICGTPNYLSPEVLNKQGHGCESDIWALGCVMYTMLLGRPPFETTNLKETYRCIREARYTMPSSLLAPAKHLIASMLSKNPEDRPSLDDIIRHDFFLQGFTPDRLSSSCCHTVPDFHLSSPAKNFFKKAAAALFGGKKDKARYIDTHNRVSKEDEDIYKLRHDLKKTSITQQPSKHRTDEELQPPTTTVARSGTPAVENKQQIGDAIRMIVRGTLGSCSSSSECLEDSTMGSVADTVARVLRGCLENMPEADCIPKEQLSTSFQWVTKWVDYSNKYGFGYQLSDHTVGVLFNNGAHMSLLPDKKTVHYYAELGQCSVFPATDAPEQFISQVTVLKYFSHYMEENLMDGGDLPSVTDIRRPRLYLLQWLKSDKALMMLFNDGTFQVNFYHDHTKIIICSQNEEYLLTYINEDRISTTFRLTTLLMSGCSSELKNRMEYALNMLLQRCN
Serine/threonine-protein kinase PLK3 (Homo sapiens), sequence (Q9H4B4 whole entry, looked up): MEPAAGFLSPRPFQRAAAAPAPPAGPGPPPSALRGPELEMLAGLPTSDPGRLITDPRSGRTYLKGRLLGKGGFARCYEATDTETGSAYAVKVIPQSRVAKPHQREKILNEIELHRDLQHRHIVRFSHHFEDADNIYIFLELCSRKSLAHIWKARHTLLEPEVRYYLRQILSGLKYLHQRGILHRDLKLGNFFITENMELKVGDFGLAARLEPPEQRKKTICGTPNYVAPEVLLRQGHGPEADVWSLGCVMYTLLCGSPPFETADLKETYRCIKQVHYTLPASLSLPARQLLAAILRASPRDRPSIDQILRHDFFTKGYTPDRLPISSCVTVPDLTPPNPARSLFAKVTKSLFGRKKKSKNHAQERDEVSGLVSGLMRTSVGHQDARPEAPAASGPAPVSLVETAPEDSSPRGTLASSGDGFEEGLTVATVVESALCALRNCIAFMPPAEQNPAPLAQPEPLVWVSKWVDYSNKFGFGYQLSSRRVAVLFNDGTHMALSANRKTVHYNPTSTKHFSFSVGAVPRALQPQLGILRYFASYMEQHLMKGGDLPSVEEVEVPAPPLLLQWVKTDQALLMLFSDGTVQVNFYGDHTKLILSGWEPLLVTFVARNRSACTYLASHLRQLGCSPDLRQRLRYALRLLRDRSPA
Dual specificity tyrosine-phosphorylation-regulated kinase 1B (Homo sapiens), sequence (Q9Y463 whole entry, looked up): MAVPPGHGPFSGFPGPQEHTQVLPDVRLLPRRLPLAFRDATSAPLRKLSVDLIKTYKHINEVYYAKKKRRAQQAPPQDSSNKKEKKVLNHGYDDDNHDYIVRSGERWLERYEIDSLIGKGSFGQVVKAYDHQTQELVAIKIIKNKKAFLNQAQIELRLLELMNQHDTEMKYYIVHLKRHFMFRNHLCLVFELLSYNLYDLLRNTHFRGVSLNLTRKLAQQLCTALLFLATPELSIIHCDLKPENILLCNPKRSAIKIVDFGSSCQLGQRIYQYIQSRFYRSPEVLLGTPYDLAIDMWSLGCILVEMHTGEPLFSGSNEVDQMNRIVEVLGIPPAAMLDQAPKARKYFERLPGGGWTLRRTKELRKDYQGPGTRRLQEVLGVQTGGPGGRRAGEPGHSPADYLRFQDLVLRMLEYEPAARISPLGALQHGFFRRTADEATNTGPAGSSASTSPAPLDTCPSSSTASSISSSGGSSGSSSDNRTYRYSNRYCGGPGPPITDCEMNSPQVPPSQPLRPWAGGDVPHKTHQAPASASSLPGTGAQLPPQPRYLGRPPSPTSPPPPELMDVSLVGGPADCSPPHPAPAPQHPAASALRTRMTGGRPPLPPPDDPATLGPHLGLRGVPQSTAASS

remaining at 0.5 h, 1 µM [1]: 67% | inhibition [16]: -3% | half-life [2]: 4.6 min | AUC (Rattus norvegicus [3]): 1310 ng·h/mL | inhibition [17]: 3% | inhibition [18]: 5% | F (Rattus norvegicus [4]): 34% | inhibition [19]: -2% | inhibition [20]: 10% | IC50 [5]: > 50 µM | inhibition [21]: 3% | inhibition [22]: -5% | inhibition [23]: -2% | IC50 [6]: 5 nM | inhibition [24]: 5% | inhibition [25]: 8% | inhibition [26]: 2% | inhibition [27]: 2% | efflux ratio at 2 h, 5 µM (MDR1): 0.61 | inhibition [28]: 6% | inhibition [29]: 0% | remaining at 0.5 h, 1 µM [7]: 58% | Kp [8]: 0.7 | inhibition [30]: 4% | inhibition [31]: 0% | IC50 [9]: 2 nM | inhibition [32]: 4% | inhibition [33]: 2% | inhibition [34]: 11% | inhibition [35]: 4% | inhibition [36]: 1% | inhibition [37]: 10% | inhibition [38]: -7% | inhibition [39]: 15% | Papp A→B at 2 h, 5 µM [10]: 3.62 ×10⁻⁶ cm/s | inhibition [40]: 11% | inhibition [41]: 4% | inhibition [42]: 7% | inhibition [43]: 5% | AUC [11]: 235 ng·h/mL | IC50 [12]: 9 nM | inhibition [44]: 96% | inhibition [45]: 0% | remaining at 0.5 h, 1 µM [13]: 35% | inhibition [46]: 10% | inhibition [47]: 0% | inhibition [48]: -8% | inhibition [49]: 13% | inhibition [50]: 4% | IC50 [14]: > 50 µM | inhibition [51]: -2%
Compound: O=C(Cn1c(=O)ccc2cc(C(F)(F)F)ccc21)Nc1scc(Br)c1-c1ncn[nH]1
EC50 (Cortical neurone): 2900 nM

remaining at 0.5 h, 1 µM [1]: 38% | half-life [2]: 2.3 min | AUC (Rattus norvegicus [3]): 571 ng·h/mL | F (Rattus norvegicus [4]): 40% | IC50 [5]: > 50 µM | IC50 [6]: 15 nM | efflux ratio at 2 h, 5 µM (MDR1): 0.68 | remaining at 0.5 h, 1 µM [7]: 14% | Kp [8]: 1.4 | IC50 [9]: 3 nM | Papp A→B at 2 h, 5 µM [10]: 8.31 ×10⁻⁶ cm/s | AUC [11]: 160 ng·h/mL | IC50 [12]: 5 nM | remaining at 0.5 h, 1 µM [13]: 9% | IC50 [14]: > 50 µM
Compound: O=C(Cn1c(=O)ccc2cc(F)c(F)cc21)Nc1scc(Br)c1-c1ncn[nH]1

Continued, compound first:

Compound: O=C(CN1C(=O)CCc2ncccc21)Nc1scc(Br)c1-c1ncn[nH]1
remaining at 0.5 h, 1 µM [1]: 83% | half-life [2]: 2.5 min | AUC (Rattus norvegicus [3]): 2720 ng·h/mL | F (Rattus norvegicus [4]): 91% | IC50 [5]: > 0.5 µM | IC50 [6]: 32 nM | efflux ratio at 2 h, 5 µM (MDR1): 1.8 | remaining at 0.5 h, 1 µM [7]: 55% | Kp [8]: 0.24 | IC50 [9]: 9 nM | Papp A→B at 2 h, 5 µM [10]: 36.8 ×10⁻⁶ cm/s | AUC [11]: 35 ng·h/mL | IC50 [12]: 14 nM | remaining at 0.5 h, 1 µM [13]: 50% | IC50 [14]: > 50 µM

Compound: N#Cc1csc(NC(=O)CN2C(=O)CCc3ccccc32)c1-c1ncn[nH]1
solubility at 1 h, 20000 µM [15]: 95 µM | remaining at 0.5 h, 1 µM [13]: 0%

Compound: O=C(Cc1cccc2cnccc12)Nc1scc(Cl)c1-c1ncn[nH]1
solubility at 1 h, 20000 µM [15]: 25 µM | Kp [8]: 0.4 | AUC [11]: 88 ng·h/mL | remaining at 0.5 h, 1 µM [13]: 9%
